# Results: ChEMBL document CHEMBL3259693, “Multitarget drug discovery for tuberculosis and other infectious diseases” (J Med Chem, 2014)
# pIC50: −log10 of the molar value. Activity calls are given as the source filed them. The calls are words filed in the database; no cut-off is given here.
# What was measured:
# [1] = tested on: Mycobacterium tuberculosis; assay: Antimicrobial activity against nonreplicating streptomycin-starved Mycobacterium tuberculosis 18b at 1 ug/ml incubated for 7 days measured after 28 days by resazurin microplate reduction assay; type: functional
# [2] = Inhibition of Mycobacterium tuberculosis cis-decaprenyl diphosphate synthase
# [3] = Inhibition of Mycobacterium tuberculosis cis-farnesyl diphosphate synthase
# [4] = tested on: Bacillus subtilis; assay: Antimicrobial activity against Bacillus subtilis subsp. subtilis ATCC 6051 after 12 to 16 hrs by microbroth dilution method; type: functional, organism-based
# [5] = Inhibition of Plasmodium vivax geranylgeranyl diphosphate synthase
# [6] = Inhibition of Mycobacterium smegmatis succinate dehydrogenase using succinate as substrate by MTT assay; parameters: species or system Mycolicibacterium smegmatis
# Method in brief: (§1)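 M. smegmatis membrane preparation with 5 mM KCN. Dehydrogenase activity was followed as MTT reduction at 570 nm after adding substrate: NADH (Complex I plus NDH-2), deamino-NADH (Complex I only), succinate, malate or lactate. IC50 values were derived from these rates.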
# [7] = tested on: Escherichia coli; assay: Ratio of IC50 for Escherichia coli ATCC 29425 in presence of 10% fetal bovine serum to IC50 for Escherichia coli ATCC 29425; type: functional
# Method in brief: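 E. coli broth microdilution in LB. Culture was grown to OD600 ~0.4, diluted 500-fold, and exposed to compound from 0.3 mM, 2× serially diluted to 292 nM. Plates ran 3 h at 37 °C with or without 10% FBS. Viability was read by MTT at 570 nm, and IC50 was obtained by non-linear regression.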
# [8] = tested on: Mycobacterium tuberculosis; assay: Antimicrobial activity against Mycobacterium tuberculosis H37Rv; type: functional
# [9] = Inhibition of Mycobacterium smegmatis electron transport protein complex 1 using deamino-NADH as substrate by MTT assay; parameters: species or system Mycolicibacterium smegmatis; method in brief: as §1
# [10] = tested on: Escherichia coli; assay: microbe, parasite or virus in culture; type: functional, organism-based; details: ATCC 29425, 3 h
# [11] = biological target: T1, 4,4'-diapophytoene synthase (Staphylococcus aureus, UniProt A9JQL9); assay: Inhibition of Staphylococcus aureus CrtM
# T1 sequence (A9JQL9 whole entry): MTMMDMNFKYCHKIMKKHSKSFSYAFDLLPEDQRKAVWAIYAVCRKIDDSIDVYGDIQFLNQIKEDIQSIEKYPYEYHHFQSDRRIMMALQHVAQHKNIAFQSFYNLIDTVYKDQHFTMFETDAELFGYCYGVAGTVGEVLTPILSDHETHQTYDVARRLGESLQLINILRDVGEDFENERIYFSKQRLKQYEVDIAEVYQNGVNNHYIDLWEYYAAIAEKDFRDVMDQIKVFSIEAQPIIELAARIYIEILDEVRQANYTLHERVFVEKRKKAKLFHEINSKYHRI
# [12] = Inhibition of Mycobacterium smegmatis malate dehydrogenase using malate as substrate by MTT assay; parameters: species or system Mycolicibacterium smegmatis; method in brief: as §1
# [13] = Inhibition of Mycobacterium smegmatis NADH dehydrogenase using […] by MTT assay; parameters: species or system Mycolicibacterium smegmatis; method in brief: as §1
# [14] = tested on: Saccharomyces cerevisiae; assay: Antimicrobial activity against Saccharomyces cerevisiae ATCC 208352 after 48 hrs by microbroth dilution method; type: functional, organism-based; details: ATCC 208352, 48 h
# [15] = Therapeutic index, ratio of IC50 for human MCF7 cells to MIC for Mycobacterium tuberculosis ATCC 27294; type: cell-based; details: MCF7 cells versus Mycobacterium tuberculosis ATCC 27294, read-out: TI
# [16] = tested on: Plasmodium falciparum; assay: Antimicrobial activity against Plasmodium falciparum 3D7 by intraerythrocytic assay; type: functional, organism-based
# [17] = Inhibition of Mycobacterium smegmatis electron transport protein complex 1 using NADH as substrate by MTT assay; parameters: species or system Mycolicibacterium smegmatis; method in brief: as §1
# [18] = Inhibition of Staphylococcus aureus farnesyl diphosphate synthase
# [19] = tested on: Mycobacterium tuberculosis; assay: Antimicrobial activity against Mycobacterium tuberculosis H37Rv incubated for 7 days measured after 28 days by resazurin microplate reduction assay; type: functional
# Method in brief: (§2)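 Resazurin microplate reduction assay (REMA) on actively growing M. tuberculosis H37Rv. Drug tested from 10 ng/mL to 10 μg/mL. Medium was supplemented with 0, 10, 100 or 1000 μM menaquinone-4 (MK-4) to test quinone rescue. Activity was read as loss of resazurin reduction to fluorescent resorufin, giving an MIC.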
# [20] = Inhibition of Mycobacterium tuberculosis MenA
# [21] = Inhibition of Escherichia coli N-terminal strep-tagged MenA expressed in Escherichia coli C43 (DE3) assessed as demethylmenaquinone-3 formation after 30 mins by HPLC analysis
# [22] = Therapeutic index, ratio of IC50 for human MCF7 cells to IC50 for Plasmodium falciparum 3D7; type: cell-based; details: MCF7 cells versus Plasmodium falciparum 3D7, read-out: Ratio IC50
# [23] = Inhibition of Mycobacterium smegmatis MenA; parameters: species or system Mycolicibacterium smegmatis
# [24] = Inhibition of Mycobacterium smegmatis lactate dehydrogenase using lactate as substrate by MTT assay; parameters: species or system Mycolicibacterium smegmatis; method in brief: as §1
# [25] = Inhibition of Escherichia coli undecaprenyl diphosphate synthase
# [26] = tested on: MCF7; assay: Cytotoxicity against human MCF7 cells assessed as growth inhibition by MTT assay; type: cell-based
# [27] = tested on: Mycolicibacterium smegmatis; assay: Inhibition of respiration in Mycobacterium smegmatis after 5 mins by methylene blue reduction assay in presence of NADH; type: functional, organism-based
# [28] = Inhibition of Mycobacterium smegmatis MenG using radiolabeled S-adenosylmethionine as substrate after 1 hr by liquid scintillation counting analysis; parameters: species or system Mycolicibacterium smegmatis
# [29] = tested on: Candida albicans; assay: Antimicrobial activity against Candida albicans CAI-4; type: functional, organism-based
# [30] = Inhibition of Staphylococcus aureus undecaprenyl diphosphate synthase
# [31] = tested on: Mycobacterium tuberculosis; assay: microbe, parasite or virus in culture; type: functional; details: ATCC 27294
# [32] = tested on: Mycolicibacterium smegmatis; assay: microbe, parasite or virus in culture; type: functional; details: ATCC 700084
# [33] = tested on: Mycolicibacterium smegmatis; assay: Disruption of membrane potential in Mycobacterium smegmatis by DisC3(5) probe-based fluorescence spectrophotometry; type: functional, organism-based
# [34] = biological target: T2, Geranylgeranyl pyrophosphate synthase (Homo sapiens, UniProt O95749); assay: Inhibition of human geranylgeranyl diphosphate synthase
# T2 sequence (O95749 whole entry): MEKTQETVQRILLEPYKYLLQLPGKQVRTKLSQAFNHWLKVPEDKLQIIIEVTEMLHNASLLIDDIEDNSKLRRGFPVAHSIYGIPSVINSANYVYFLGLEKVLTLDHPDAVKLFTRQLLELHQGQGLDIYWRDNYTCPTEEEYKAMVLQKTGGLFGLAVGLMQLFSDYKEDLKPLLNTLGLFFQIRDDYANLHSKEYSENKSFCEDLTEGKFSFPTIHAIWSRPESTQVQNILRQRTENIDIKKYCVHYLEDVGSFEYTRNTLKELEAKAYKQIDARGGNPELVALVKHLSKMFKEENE
# [35] = tested on: Mycolicibacterium smegmatis; assay: Induction of collapse in deltapH in Mycobacterium smegmatis inverted membrane vesicles at 30 to 150 uM by 31P NMR spectroscopy; type: functional
# [36] = tested on: Mycobacterium tuberculosis; assay: Antimicrobial activity against Mycobacterium tuberculosis H37Rv incubated for 7 days measured after 28 days by resazurin microplate reduction assay in presence of MK-4; type: functional; method in brief: as §2
# [37] = tested on: Escherichia coli; assay: Induction of collapse in deltapH in Escherichia coli inverted membrane vesicles by 31P NMR spectroscopy; type: functional, organism-based
# [38] = biological target: T3, Squalene synthase (Homo sapiens, UniProt P37268); assay: Inhibition of human SQS
# T3 sequence (P37268 whole entry): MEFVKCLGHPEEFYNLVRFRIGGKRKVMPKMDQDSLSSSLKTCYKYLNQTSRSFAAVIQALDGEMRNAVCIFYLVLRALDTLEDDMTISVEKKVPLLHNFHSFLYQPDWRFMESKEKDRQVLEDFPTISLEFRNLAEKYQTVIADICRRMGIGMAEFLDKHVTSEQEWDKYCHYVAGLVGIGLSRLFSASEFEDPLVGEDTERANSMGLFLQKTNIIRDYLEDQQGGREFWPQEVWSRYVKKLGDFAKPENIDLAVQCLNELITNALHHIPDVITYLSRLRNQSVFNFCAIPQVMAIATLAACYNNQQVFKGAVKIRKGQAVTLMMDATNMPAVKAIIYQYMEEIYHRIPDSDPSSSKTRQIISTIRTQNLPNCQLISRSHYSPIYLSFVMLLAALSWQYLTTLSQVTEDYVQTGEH
smiles,measurement,setting,value
CC(C)=CCC/C(C)=C/CNCCNC1C2CC3CC(C2)CC1C3 (centres undefined) [SQ109],MIC,[1],1 µg/mL
same,pIC50,[2],≤ 4.30
same,pIC50,[3],≤ 4.30
same,pIC50,[4],4.64
same,pIC50,[5],≤ 4.30
same,IC50,[6],30 µg/mL
same,Ratio IC50,[7],1.6
same,MIC,[8],0.7 µM
same,IC50,[9],30 µg/mL
same,pIC50,[10],5.07
same,pIC50,[11],4.00
same,IC50,[12],10 µg/mL
same,IC50,[13],30 µg/mL
same,pIC50,[14],5.48
same,selectivity ratio,[15],120
same,pIC50,[16],5.52
same,IC50,[17],30 µg/mL
same,pIC50,[18],≤ 4.30
same,MIC,[19],0.15 µg/mL
same,pIC50,[20],5.05
same,pIC50,[21],5.48
same,selectivity ratio,[22],18
same,pIC50,[23],5.32
same,IC50,[24],30 µg/mL
same,pIC50,[25],≤ 4.30
same,pIC50,[26],4.74
same,pIC50,[27],4.24
same,pIC50,[28],4.89
same,pIC50,[29],5.00
same,pIC50,[30],≤ 4.30
same,MIC,[31],0.3 µM
same,MIC,[32],9.4 µM
same,EC50,[33],20 µg/mL
same,pIC50,[33],4.26
same,pIC50,[34],5.35
same,Activity,[35],Active
same,MIC,[36],1 µg/mL
same,pIC50,[37],6.10
same,pIC50,[38],4.00
